Only a selection was taken, and hits are over-represented in it overall.
HePTP inhibitor: inhibitors of human HePTP phosphatase. 110,000 compounds, 0.64% hits. P35236. inhibition, % at 20 µM. recombinant HePTP phosphatase activity, OD absorbance. AID 521; in the data active = inhibition above about 50%;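 note: plate controls were vehicle for no effect and reference inhibitor for full effect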
AP ELISA ortho: alternative pathway complement inhibition, orthogonal assay; 62,000 compounds, 0.08% hits; Human serum alternative complement pathway, LPS-coated ELISA, C3 deposition; tested in compound mixtures; inhibition, % at 5 µM;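 active = inhibition above 30% in each of the two pooled mixtures holding the compound, so the lower value exceeds 30%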;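 note: 0% = serum in Mg-EGTA without compound and 100% = EDTA serum blank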
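Test system – human serum alternative complement pathway, C3 deposition on LPS-coated wells · Buffer or medium – diluted human serum in Mg2+-EGTA GVB++ · Compound dosing – 5 µM each compound, pools of ten, 50 µM per pool · Schedule – 1 h serum-compound exposure at 37 °C · Measured by – Anti-C3 ELISA, OD 450 nm · Read-out basis – percent inhibition of C3 deposition onto LPS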
E coli RNAP: Escherichia coli RNA polymerase inhibition; inhibition, %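 (tested at 10 µM)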; AID 559; 62,000 compounds, 0.2% hits; E. coli RNA polymerase, fluorescence transcription assay; in the data active = inhibition above about 20%;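 note: 0% = enzyme without compound and 100% = no enzyme blank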
Target sequence (P0A8V2 whole entry, looked up): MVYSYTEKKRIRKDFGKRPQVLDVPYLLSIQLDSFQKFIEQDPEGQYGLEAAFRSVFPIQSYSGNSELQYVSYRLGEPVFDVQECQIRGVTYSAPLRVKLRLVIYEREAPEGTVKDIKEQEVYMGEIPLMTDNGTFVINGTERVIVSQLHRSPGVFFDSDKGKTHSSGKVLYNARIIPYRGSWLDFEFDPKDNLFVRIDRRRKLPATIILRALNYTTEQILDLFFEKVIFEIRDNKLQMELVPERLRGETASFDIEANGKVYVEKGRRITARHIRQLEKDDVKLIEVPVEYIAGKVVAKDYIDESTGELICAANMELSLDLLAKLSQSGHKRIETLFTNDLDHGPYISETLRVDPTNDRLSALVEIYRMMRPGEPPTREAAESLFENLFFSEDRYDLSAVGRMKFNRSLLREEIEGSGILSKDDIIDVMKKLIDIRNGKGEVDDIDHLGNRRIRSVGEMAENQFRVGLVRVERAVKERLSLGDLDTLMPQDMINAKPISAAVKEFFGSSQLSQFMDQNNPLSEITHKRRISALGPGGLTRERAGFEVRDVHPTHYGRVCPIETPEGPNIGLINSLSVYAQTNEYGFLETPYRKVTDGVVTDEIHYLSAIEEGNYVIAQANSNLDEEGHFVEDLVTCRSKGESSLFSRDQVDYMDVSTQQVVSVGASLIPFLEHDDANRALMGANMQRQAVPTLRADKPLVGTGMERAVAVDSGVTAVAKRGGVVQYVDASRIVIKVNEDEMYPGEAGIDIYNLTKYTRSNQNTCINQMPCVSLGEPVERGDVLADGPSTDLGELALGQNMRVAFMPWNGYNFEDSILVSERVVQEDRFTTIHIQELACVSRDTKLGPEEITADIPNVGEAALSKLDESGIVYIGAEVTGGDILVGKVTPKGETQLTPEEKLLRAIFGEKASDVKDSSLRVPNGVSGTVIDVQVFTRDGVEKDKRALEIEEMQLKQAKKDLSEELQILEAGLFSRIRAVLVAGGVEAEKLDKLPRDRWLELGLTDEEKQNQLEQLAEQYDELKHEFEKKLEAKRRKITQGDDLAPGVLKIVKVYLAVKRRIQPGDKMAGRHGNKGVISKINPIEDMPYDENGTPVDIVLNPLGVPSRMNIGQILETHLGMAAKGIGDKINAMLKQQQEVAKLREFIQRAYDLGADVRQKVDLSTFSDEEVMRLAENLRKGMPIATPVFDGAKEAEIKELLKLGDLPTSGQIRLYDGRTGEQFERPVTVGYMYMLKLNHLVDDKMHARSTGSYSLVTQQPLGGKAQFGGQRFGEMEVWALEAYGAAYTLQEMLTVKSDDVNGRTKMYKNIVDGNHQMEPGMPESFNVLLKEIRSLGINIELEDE
Ecoli WT expand: growth inhibitors of E. coli BW25113 wild type | OD600 absorbance | growth inhibition, % at 100 µM | 98,000 compounds, 0.15% hits | AID 710;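 active = growth inhibition above about 50% at one test dose, limit read from the data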;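 note: growth measured after 20 h incubation at 37 °C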
MMP-13 inhibitor: MMP13 (human) collagenase inhibition. P45452. MMP-13 fTHP FRET cleavage, Mca fluorescence. inhibition, % at 4 µM. 65,000 compounds, 0.07% hits;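 active = inhibition above the mean of compound-free control plate wells plus 3 SD, cut at about 14% in these data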;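 note: 0% = DMSO wells and 100% = wells with reference MMP-13 inhibitor after basal subtraction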
tolC growth inh: growth inhibitors of E. coli BW25113 tolC mutant | OD615 | AID 573 | growth inhibition, % at 10 µM (by protocol) | 65,000 compounds, 2.2% hits;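 active = growth inhibition at or above a cutoff equal to the mean over every tested compound plus 3 SD, cut at about 60% in these data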;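 note: growth measured after 20 h incubation at 37 °C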
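Test system: E. coli BW25113 ΔtolC::kan bacteria | Medium: Kanamycin-containing LB broth (50 µg/mL) | Dosing: One dose of 10 µM final | Times: 20 h incubation with compound, 37 °C | Detection: Optical density read at 615 nm | Read-out basis: Percent growth inhibition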
Starred values were filed as active, the others as inactive; · = no result given; ! = a repeat was not active.

SMILES	HePTP inhibitor	AP ELISA ortho	E coli RNAP	Ecoli WT expand	MMP-13 inhibitor	tolC growth inh
Cc1cccc(OCCn2c(NC(=O)c3ccco3)nc3ccccc32)c1	-2	0	3	-6	3	98*
O=C1OC(c2ccc(O)cc2)(c2ccc(O)cc2)c2ccccc21	10	9	12	·	-8	72*
CN(C)/C=C1\Nc2ccc(Br)c(Cl)c2C1=O	7	·	·	·	·	·
CCCNCC1COc2ccccc2O1 (stereo unspecified)	·	·	·	1	·	·
COc1ccc(-c2[nH]ncc2Oc2ccccc2OC)c(O)c1	3	11	3	8	4	99*
CSCSC1=C(C#N)C(c2ccc(Cl)cc2)C(C(C)=O)=C(C)N1 (stereo unspecified)	6	3	9	-19	-2	96*
COC1=CC(CC(=O)c2ccc(OC)cc2)C(C(=O)c2ccccc2Cl)C=C1OC (stereo unspecified)	95*	·	·	·	·	·
CC(C)Oc1ccc(C(=O)NCc2cccnc2)cc1	104*!	4	13	8	0	-5
CC(=O)OCCCNC(=O)/C(=C\c1ccc2c(c1)OCO2)NC(=O)c1ccco1	6	·	·	·	·	·
O=C(NCc1ccccc1F)C1CCN(C(=O)NCc2ccccc2)CC1	2	33*	-3	4	0	-17
Cn1c(=O)n(Cc2ccccc2)c(=O)c2c1nc1n2CCCN1Cc1ccccc1	6	7	6	9	3	62*
O=C(O)c1cn(C2CC2)c2cc(N3CCNCC3)c(F)cc2c1=O	1	·	·	·	·	·
CC(C)CN(CC(C)C)S(=O)(=O)c1ccc(C(=O)N2CCOCC2)cc1	-20	·	·	·	·	·
COc1ccccc1N1CCN(C(=O)c2cc(-c3cccc(Cl)c3)on2)CC1	7	8	11	-18	6	69*
Cc1ccc(O)c(-c2cc(-c3ccc(C(F)(F)F)cc3)n[nH]2)c1	-17	·	·	·	·	·
O=C(O)c1ccc2c(c1)C(=O)N(c1ccc(-c3nc4cc(N5C(=O)c6ccc(C(=O)O)cc6C5=O)ccc4[nH]3)cc1)C2=O	101*	·	·	·	·	·
Cc1[nH]n(-c2ccccc2)c(=O)c1/C=N/Nc1nncc(-c2ccccc2)n1	·	·	·	93*	·	·
Cc1cc(C)c2nc3s/c(=C/c4cccn4-c4ccc([N+](=O)[O-])cc4)c(=O)n3c2c1	85*	·	·	·	·	·
Cc1ccc(S(=O)(=O)N2CCCC2C(=O)Nc2nc3ccccc3s2)cc1 (stereo unspecified)	·	·	·	4	-8	21
COc1cc(C=C2C(=O)NC(=O)NC2=O)ccc1OCCC(C)C	4	·	·	·	·	·
CC(C)c1ccc(O)c(N)c1	4	24	6	0	8	0
Cc1cc(=O)[nH]c(N2CCN(Cc3ccccc3)CC2)n1	4	17	6	2	2	-3
Cc1sc(NC(=O)CCC2CCCCC2)nc1-c1ccccc1	102*	·	·	·	·	·
O=C1NC(=Nc2ccc(O)cc2)S/C1=C\c1ccc([N+](=O)[O-])cc1	93*	·	·	·	·	·
C=CCOc1cccc(/C=C/C(=O)c2ccc(C)cc2)c1	-10	·	·	·	·	·
SMILES	HePTP inhibitor	AP ELISA ortho	E coli RNAP	Ecoli WT expand	MMP-13 inhibitor	tolC growth inh
CC1=C(C(=O)Nc2cccc(C)c2)C(c2ccc(Br)cc2)NC(=O)N1 (stereo unspecified)	9	·	·	·	·	·
COc1c(N2CCN(C(=S)Nc3ccc(F)cc3)C(C)C2)c(F)cc2c(=O)c(C(=O)O)cn(C3CC3)c12 (stereo unspecified)	·	·	·	99*	·	·
CC(=O)NC1=NC(=O)/C(=C/c2ccc(C)cc2)S1	7	·	·	·	·	·
OC(c1ccc(Br)cc1)C12CN3CN(CN(C3)C1)C2 (stereo unspecified)	104*	·	·	·	·	·
O=C(NCCCNc1ccc([N+](=O)[O-])cc1)c1cc2ccccc2o1	2	·	·	·	·	·
CC(=O)C12c3ccccc3C(c3ccccc31)C1C(=O)N(c3ccc(F)cc3)C(=O)C12 (stereo unspecified)	-2	·	·	·	·	·
Cc1ccc2[nH]c3c(N4CCN(Cc5ccccc5)CC4)ncnc3c2c1	4	1	12	5	-45	1
O=C1/C(=C/c2ccc(-c3ccc([N+](=O)[O-])cc3)o2)SC(=S)N1Cc1ccco1	64*	·	·	·	·	·
C=CCn1c(NCc2cc(C)ccc2O)nc2ccccc21	-2	8	5	0	2	41
O=C(NCc1ccco1)c1cnn2c1NC(c1ccc(Br)cc1)CC2C(F)(F)F (stereo unspecified)	-9	-6	2	3	-3	68*
COC(=O)c1[nH]c2cccc(OC)c2c1NC(=O)CN1CCOCC1	-3	7	0	4	-18	-25
COc1ccc(O)c(-c2cn[nH]c2-c2cccs2)c1	2	8	·	-6	4	15
O=C(O)CCCN1C(=O)/C(=C\c2ccc(-c3ccc(Br)cc3)o2)SC1=S	94*	·	·	·	·	·
CCCC(=O)Nc1ccc(NC(=O)c2ccc(OC)c(Br)c2)cc1	9	·	·	·	·	·
CCOC(=O)c1cnn2c(C)c(C(C)=O)cnc12	4	·	·	·	·	·
Cc1ccc(C2c3c(-c4ccccc4O)n[nH]c3C(=O)N2Cc2ccncc2)cc1 (stereo unspecified)	3	3	4	5	1	69*
O=C(Nc1nc2ccccc2s1)C1CCCN1S(=O)(=O)c1ccc(Cl)cc1 (stereo unspecified)	-1	12	5	-7	1	86*
O=C(O)C(Cc1ccccc1)N1C(=O)/C(=C/c2ccccc2[N+](=O)[O-])SC1=S (stereo unspecified)	1	·	·	·	·	·
COc1ccc(C2c3sc(=O)[nH]c3SC3C4CCC(C4)C23)cc1 (stereo unspecified)	-12	0	-6	-8	-4	100*
COc1ccc(-c2nnc(SCC(=O)NCc3cccs3)n2C(C)C)cc1	·	·	·	9	·	·
CCC(C)N1CCN(S(=O)(=O)c2ccccc2)CC1 (stereo unspecified)	-2	·	·	·	·	·
COc1cc(NS(=O)(=O)c2ccc(OC)c(C)c2C)c(OC)cc1Cl	6	31	8	-11	7	65*
Cc1ccc2[nH]c3c(NCCN4CCOCC4)ncnc3c2c1	8	·	5	12	-10	12
Cc1ccc(Cl)cc1N1CCN(C(=O)CCS(=O)(=O)c2cccc3nonc23)CC1	3	14	0	·	4	61*
COc1ccccc1NC1=NC2(CCCCC2)N=C(N)N1	0	·	·	·	·	·
N#CC1=C(N)Oc2n[nH]c(-c3cccs3)c2C1c1ccsc1 (stereo unspecified)	11	12	6	-2	4	98*
